Data from ChEMBL document CHEMBL4177578, “Synthesis, pharmacological activities and molecular docking studies of pyrazolyltriazoles as anti-bacterial and anti-inflammatory agents” (Bioorg Med Chem, 2017).
Activity calls are given as the source filed them. The rule behind the calls is not given here.

Columns and labels:
Type in all cases: functional
Micrococcus luteus [1] = test: Antimicrobial activity against Micrococcus luteus at 1 mg/ml incubated for 20 to 30 mins followed by incubation for 24 hrs at 37 degC by agar plate method
Procedure, shortened: (§1)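 Agar well diffusion on nutrient agar. Plates swabbed with 60 µL inoculum; 8 mm wells loaded with 100 µL of compound at 1.0 mg/mL. Held 20–30 min at 4 °C for diffusion, then 24 h at 37 °C. Inhibition zone diameter read in mm. Triplicate.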

Micrococcus luteus [2] = test: Antimicrobial activity against Micrococcus luteus incubated for 12 to 16 hrs by tube dilution method
Procedure, shortened: (§2)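 Tube dilution, serial from 500 to 1.9 µg/mL, plus drug-free control tube. Each tube inoculated with 1 mL culture at OD 0.2, incubated 37 °C for 12–16 h. MIC is the lowest concentration with no growth by turbidity. MBC is found by plating each tube on nutrient agar: the lowest concentration at which all cells are killed.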

Salmonella paratyphi [3] = test: Antimicrobial activity against Salmonella paratyphi incubated for 12 to 16 hrs followed by plating in nutrient agar by tube dilution method; conditions: Salmonella enterica subsp. enterica serovar Paratyphi A
Procedure, shortened: (§3)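 After 12-16 h at 37 °C in tube dilution (500 to 1.9 µg/mL; 1 mL inoculum at OD 0.2), the culture from each tube was plated on nutrient agar. MBC is the concentration at which cells are completely killed.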

Salmonella typhi [4] = test: Antimicrobial activity against Salmonella typhi incubated for 12 to 16 hrs followed by plating in nutrient agar by tube dilution method; conditions: Salmonella enterica subsp. enterica serovar Typhi; procedure, shortened: as §3
Salmonella paratyphi [5] = test: Antimicrobial activity against Salmonella paratyphi at 1 mg/ml incubated for 20 to 30 mins followed by incubation for 24 hrs at 37 degC by agar plate method; conditions: Salmonella enterica subsp. enterica serovar Paratyphi A
Procedure, shortened: (§4)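 Agar well diffusion on nutrient agar. Plates swabbed with 60 µL inoculum, 8 mm wells loaded with 100 µL sample at 1.0 mg/mL, streptomycin standard and control in separate wells. Plates held 20–30 min at 4 °C for diffusion, then 24 h at 37 °C. Zone diameter read in mm; triplicate.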

Salmonella paratyphi [6] = test: Antimicrobial activity against Salmonella paratyphi incubated for 12 to 16 hrs by tube dilution method; conditions: Salmonella enterica subsp. enterica serovar Paratyphi A
Procedure, shortened: (§5)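 Broth tube dilution, two-fold serial dilutions from 500 to 1.9 µg/mL plus a drug-free control tube. Each tube inoculated with 1 mL culture at OD 0.2 (~McFarland standard), 37 °C for 12-16 h. Turbidity compared with the control tube. MIC is the lowest concentration giving complete growth inhibition.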

Micrococcus luteus [7] = test: Antimicrobial activity against Micrococcus luteus incubated for 12 to 16 hrs followed by plating in nutrient agar by tube dilution method; procedure, shortened: as §2
Salmonella typhi [8] = test: Antimicrobial activity against Salmonella typhi incubated for 12 to 16 hrs by tube dilution method; conditions: Salmonella enterica subsp. enterica serovar Typhi; procedure, shortened: as §5
Salmonella typhi [9] = test: Antimicrobial activity against Salmonella typhi at 1 mg/ml incubated for 20 to 30 mins followed by incubation for 24 hrs at 37 degC by agar plate method; conditions: Salmonella enterica subsp. enterica serovar Typhi; procedure, shortened: as §4
[10] = Anti-inflammatory activity using bovine serum albumin and egg albumin proteins incubated at 37 degC for 20 mins and then heated to 95 degC for 20 mins by UV-visible Spectrophotometry based protein denaturation method
Procedure, shortened: (§6)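 Albumin (bovine serum or egg) at 1% in 50 mM sodium phosphate buffer pH 6.4. Mixture is 0.1 ml test sample (1 mg/ml) plus 0.2 ml albumin, made to 5 ml with buffer. Held 37 °C for 20 min, then 95 °C for 20 min. Cooled to room temperature, turbidity read at 660 nm. % inhibition = (Abs control − Abs sample)/Abs control × 100. Triplicate, averaged.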

[11] = Anti-inflammatory activity at 100 ug/ml using bovine serum albumin and egg albumin proteins incubated at 37 degC for 20 mins and then heated to 95 degC for 20 mins by UV-visible Spectrophotometry based protein denaturation method; procedure, shortened: as §6
[12] = Anti-inflammatory activity at 50 ug/ml using bovine serum albumin and egg albumin proteins incubated at 37 degC for 20 mins and then heated to 95 degC for 20 mins by UV-visible Spectrophotometry based protein denaturation method; procedure, shortened: as §6
Staphylococcus aureus = test: Antimicrobial activity against Staphylococcus aureus at 1 mg/ml incubated for 20 to 30 mins followed by incubation for 24 hrs at 37 degC by agar plate method; procedure, shortened: as §1

| SMILES | diameter of the inhibition zone (DIZ) (Micrococcus luteus [1]) | MIC (Micrococcus luteus [2]) | MBC (Salmonella paratyphi [3]) | MBC (Salmonella typhi [4]) | diameter of the inhibition zone (DIZ) (Salmonella paratyphi [5]) | MIC (Salmonella paratyphi [6]) | MBC (Micrococcus luteus [7]) | MIC (Salmonella typhi [8]) | diameter of the inhibition zone (DIZ) (Salmonella typhi [9]) | IC50 [10] | inhibition [11] | inhibition [12] | diameter of the inhibition zone (DIZ) (Staphylococcus aureus) |
| --- | --- | --- | --- | --- | --- | --- | --- | --- | --- | --- | --- | --- | --- |
| CCOC(=O)c1nnn(Cc2cn(-c3ccccc3)nc2-c2ccc(C)cc2)c1C(=O)OCC | inactive | inactive | inactive | inactive | inactive | inactive | inactive | inactive | inactive | Not Active | inactive | inactive | inactive |
| COc1ccc(-c2nn(-c3ccccc3)cc2Cn2cc(-c3ccccc3)nn2)cc1 | inactive | inactive | inactive | inactive | inactive | inactive | inactive | inactive | inactive | Not Active | inactive | inactive | inactive |
| COC(=O)c1nnn(Cc2cn(-c3ccccc3)nc2-c2ccc(OC)cc2)c1C(=O)OC | inactive | inactive | inactive | inactive | inactive | inactive | inactive | inactive | inactive | Not Active | inactive | inactive | inactive |
| c1ccc(-c2cn(Cc3cn(-c4ccccc4)nc3-c3ccccc3)nn2)cc1 | inactive | inactive | inactive | inactive | inactive | inactive | inactive | inactive | inactive | Not Active | inactive | inactive | inactive |
| Clc1ccc(-c2nn(-c3ccccc3)cc2Cn2cc(-c3ccccc3)nn2)cc1 | inactive | inactive | inactive | inactive | inactive | inactive | inactive | inactive | inactive | Not Active | inactive | inactive | inactive |
| CCOC(=O)c1nnn(Cc2cn(-c3ccccc3)nc2-c2ccc(OC)cc2)c1C(=O)OCC | inactive | inactive | inactive | inactive | inactive | inactive | inactive | inactive | inactive | Not Active | inactive | inactive | inactive |
| Cc1ccc(-c2nn(-c3ccccc3)cc2Cn2cc(-c3ccccc3)nn2)cc1 | inactive | inactive | inactive | inactive | inactive | inactive | inactive | inactive | inactive | Not Active | inactive | inactive | inactive |
| CCOC(=O)c1nnn(Cc2cn(-c3ccccc3)nc2-c2ccccc2)c1C(=O)OCC | inactive | inactive | inactive | inactive | inactive | inactive | inactive | inactive | inactive | Not Active | inactive | inactive | inactive |
| Brc1ccc(-c2cn(Cc3cn(-c4ccccc4)nc3-c3ccccc3)nn2)cc1 | inactive | inactive | inactive | inactive | inactive | inactive | inactive | inactive | inactive | Not Active | inactive | inactive | inactive |
| CCOC(=O)c1nnn(Cc2cn(-c3ccccc3)nc2-c2ccc(Cl)cc2)c1C(=O)OCC | inactive | inactive | inactive | inactive | inactive | inactive | inactive | inactive | inactive | Not Active | inactive | inactive | inactive |
| [N-]=[N+]=NCc1cn(-c2ccccc2)nc1-c1ccc(Cl)cc1 | inactive | inactive | inactive | inactive | inactive | inactive | inactive | inactive | inactive | Not Active | inactive | inactive | inactive |
| Nc1ccc(-c2cn(Cc3cn(-c4ccccc4)nc3-c3ccccc3)nn2)cc1 | inactive | inactive | inactive | inactive | inactive | inactive | inactive | inactive | inactive | Not Active | inactive | inactive | inactive |
| Clc1ccc(-c2cn(Cc3cn(-c4ccccc4)nc3-c3ccccc3)nn2)cc1 | inactive | inactive | inactive | inactive | inactive | inactive | inactive | inactive | inactive | Not Active | inactive | inactive | inactive |
